Assays:
[1] = target: Acrosin (Homo sapiens, UniProt P10323); assay: Inhibition of human acrosin and control activity being 11.3 umol/min/mg; settings: read-out: I50
[2] = target: Serine protease 1 (Homo sapiens, UniProt P07477); assay: Inhibition of human trypsin and the control activity being 7.3 umol/min/mg; settings: read-out: I50
[3] = Lethal dose that produces death in 50% of mice within 24 hr after acute treatment; assay type: toxicity, organism-based; settings: mouse, in vivo
How it was run: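 Mature male Swiss Webster albino mice, minimum body weight 25 g; compounds suspended in 5% gum acacia and given as a single intraperitoneal injection at 0.1 mL/10 g body weight. Deaths scored within 24 h. LD50 taken from dose-response curves by the Litchfield and Wilcoxon method, with 95% confidence limits.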

Serine protease 1, sequence (P07477 whole entry): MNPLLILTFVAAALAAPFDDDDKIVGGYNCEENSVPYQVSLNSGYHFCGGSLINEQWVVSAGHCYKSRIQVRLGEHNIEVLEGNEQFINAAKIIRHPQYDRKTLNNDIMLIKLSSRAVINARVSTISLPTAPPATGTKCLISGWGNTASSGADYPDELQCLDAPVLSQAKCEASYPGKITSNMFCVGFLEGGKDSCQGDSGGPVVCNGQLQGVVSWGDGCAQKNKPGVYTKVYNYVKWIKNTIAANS
Acrosin, sequence (P10323 20-42 limits assumed): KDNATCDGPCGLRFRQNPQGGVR
Acrosin, sequence (P10323 43-343 limits assumed): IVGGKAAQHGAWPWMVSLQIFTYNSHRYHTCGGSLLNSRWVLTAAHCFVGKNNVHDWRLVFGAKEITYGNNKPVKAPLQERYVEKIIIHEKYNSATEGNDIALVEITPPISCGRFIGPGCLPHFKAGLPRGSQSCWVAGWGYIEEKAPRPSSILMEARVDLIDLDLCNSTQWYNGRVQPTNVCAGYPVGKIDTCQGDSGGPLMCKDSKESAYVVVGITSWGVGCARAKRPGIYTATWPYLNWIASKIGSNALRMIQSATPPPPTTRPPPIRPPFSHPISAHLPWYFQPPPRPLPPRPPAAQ

| Compound | IC50 [1] [nM] | IC50 [2] [nM] | LD50 at 24 h [3] [mg/kg] |
| --- | --- | --- | --- |
| CC(C)c1ccc(OC(=O)c2ccc(NC(=N)N)cc2)cc1 | 6.6 | 17.2 | – |
| COc1cccc(OC(=O)c2ccc(NC(=N)N)cc2)c1 | 17.6 | 16.5 | – |
| CC(C)(C)c1ccc(OC(=O)c2ccc(NC(=N)N)cc2)cc1 | 28.5 | 17.1 | – |
| N#Cc1ccc(OC(=O)c2ccc(NC(=N)N)cc2)cc1 | 1.2 | 1.6 | – |
| CC(=O)Nc1ccc(OC(=O)c2ccc(NC(=N)N)cc2)cc1.Cl | 8 | 23.7 | 850 |
| Cl.N=C(N)Nc1ccc(C(=O)Oc2ccccc2C(N)=O)cc1 | 300 | 300 | > 1000 |
| N=C(N)Nc1ccc(C(=O)Oc2cccc(C(F)(F)F)c2)cc1 | 38.5 | 92.2 | – |
| Cc1ccc(C(C)C)c(OC(=O)c2ccc(NC(=N)N)cc2)c1.Cc1ccc(S(=O)(=O)O)cc1 | 300 | 500 | > 2000 |
| COC(=O)c1ccc(OC(=O)c2ccc(NC(=N)N)cc2)cc1.Cl | 0.67 | 1.5 | 235 |
| N=C(N)Nc1ccc(C(=O)Oc2ccc(Br)cc2)cc1 | 3.5 | 3.9 | – |
| COc1ccc(OC(=O)c2ccc(NC(=N)N)cc2)cc1 | 16.3 | 19 | – |
| C=CCc1ccc(OC(=O)c2ccc(NC(=N)N)cc2)c(OC)c1 | 13.7 | 8.4 | 870 |
| CCOC(=O)c1ccc(OC(=O)c2ccc(NC(=N)N)cc2)cc1.Cl | 9.3 | 1.6 | 300 |
| Cc1ccc(OC(=O)c2ccc(NC(=N)N)cc2)cc1 | 3.3 | 19.5 | – |
| N=C(N)Nc1ccc(C(=O)Oc2ccc(Cl)cc2)cc1 | 3 | 8.2 | – |
| COC(=O)c1cccc(OC(=O)c2ccc(NC(=N)N)cc2)c1 | 5.4 | 27.1 | – |
| CCCCCCc1ccc(OC(=O)c2ccc(NC(=N)N)cc2)cc1O | 99.7 | 18.5 | 620 |
| CCCCOc1ccc(OC(=O)c2ccc(NC(=N)N)cc2)cc1 | 11.4 | 22.3 | – |
| COc1ccccc1OC(=O)c1ccc(NC(=N)N)cc1 | 27.3 | 87.6 | – |
| N=C(N)Nc1ccc(C(=O)Oc2ccc(C(F)(F)F)cc2)cc1 | 33 | 16.4 | – |
| N#Cc1cccc(OC(=O)c2ccc(NC(=N)N)cc2)c1 | 7.2 | 3.8 | – |
| COC(=O)c1ccccc1OC(=O)c1ccc(NC(=N)N)cc1 | 12.9 | 65 | 750 |
| N=C(N)Nc1ccc(C(=O)Oc2ccccc2)cc1 | 5.6 | 23.4 | – |
| Cl.N=C(N)Nc1ccc(C(=O)Oc2cccc3cccnc23)cc1 | 19.8 | 27.7 | 240 |

Source: ChEMBL document CHEMBL1123155, “Synthesis and inhibition of human acrosin and trypsin and acute toxicity of aryl 4-guanidinobenzoates” (J Med Chem, 1986)
